# Rows were chosen to be rich in hits. Some 2.4% of all compounds tested hit in one or more screens of this group.
# A3A deaminase – APOBEC3A ssDNA deaminase inhibitors, primary screen, selectivity assay for APOBEC3G inhibitor project, biochemical, FAM/TAMRA oligo cleavage fluorescence | DNA dC->dU-editing enzyme APOBEC-3A (Homo sapiens), P31941 | recombinant A3A, FAM/TAMRA ssDNA deamination fluorescence | inhibition, % at 20 µM | 330,000 compounds, 0.41% hits;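 active = at least 40% inhibition at 20 µM here, with at most 30% in a related deaminase screen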;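 note: plate controls were A3A with DMSO for no effect and wells lacking A3A enzyme for full effect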
# Target sequence (P31941 whole entry, looked up): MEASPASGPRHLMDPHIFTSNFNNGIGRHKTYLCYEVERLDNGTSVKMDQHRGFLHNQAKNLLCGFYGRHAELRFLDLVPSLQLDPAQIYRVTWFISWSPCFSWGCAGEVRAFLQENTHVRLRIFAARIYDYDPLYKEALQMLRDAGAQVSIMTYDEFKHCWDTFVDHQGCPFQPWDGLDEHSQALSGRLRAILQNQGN
# SUMO HTRF inh – inhibitors of in vitro SUMOylation cascade, primary screen, biochemical, HTRF, uHTS | SUMO-conjugating enzyme UBC9 (Homo sapiens), P63279 | HTRF SUMOylation assay, SAE1/SAE2 + UBC9 | inhibition, % at 35 µM | 290,000 compounds, 0.36% hits; in the data active = inhibition above about 50%, passing the limit was not always enough
# Target sequence (P63279 whole entry, looked up): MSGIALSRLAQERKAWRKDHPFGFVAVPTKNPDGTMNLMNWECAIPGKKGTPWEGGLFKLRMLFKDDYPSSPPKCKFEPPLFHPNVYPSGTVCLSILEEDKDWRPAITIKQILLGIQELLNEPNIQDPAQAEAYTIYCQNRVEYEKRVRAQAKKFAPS
# HKDC1 inhibitor – HKDC1 hexokinase inhibitors, primary screen, biochemical, fluorescence, uHTS | inhibition, % at 20 µM | 340,000 compounds, 0.16% hits | recombinant HKDC1, G6PDH/diaphorase resazurin coupled fluorescence;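 active = inhibition above about 35% when tested at 20 µM, limit read from the data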;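 note: plate controls were DMSO wells with enzyme for no effect and DMSO wells lacking enzyme for full effect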
#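 Incubation: 90 min at room temperature in dark / Material: recombinant HKDC1 (HK5) hexokinase enzyme, produced in-house / Quantity: enzyme 5 µg/mL final / Compound: one dose of 20 µM, 1% DMSO / Reagent: glucose and ATP substrates / Buffer or medium: Tris pH 8.0 buffer with MgCl2, Tween-20, BSA, BME / Technique: resorufin fluorescence at 613 nm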
# M18AAP inhibitor – PfM18AAP inhibitors, malaria aminopeptidase, primary screen, biochemical, QFRET, recombinant enzyme. M18 aspartyl aminopeptidase (Plasmodium falciparum 3D7). H-Glu-NHMec fluorogenic cleavage. inhibition, % at 7.35 µM. 290,000 compounds, 1.2% hits. AID 1822, 2009;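 active = inhibition above the campaign mean inhibition over all tested compounds plus 3 SD, cut at about 28% in these data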;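 note: 0% = plate median of test compound wells and 100% = 2 mM ZnCl2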
# A3G deaminase – APOBEC3G DNA deaminase inhibitors, primary screen, biochemical, fluorescence, single-stranded DNA substrate, uHTS; inhibition, % at 20 µM; recombinant A3G, ssDNA deamination FAM/TAMRA fluorescence; 330,000 compounds, 0.28% hits; AID 493012, 2011; DNA dC->dU-editing enzyme APOBEC-3G (Homo sapiens), Q9HC16;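 active = inhibition of at least 40% at 20 µM, with no more than 30% in the related APOBEC3A deaminase screen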;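 note: plate controls were DMSO wells with A3G for no effect and wells lacking A3G enzyme for full effect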
# Target sequence (Q9HC16 whole entry, looked up): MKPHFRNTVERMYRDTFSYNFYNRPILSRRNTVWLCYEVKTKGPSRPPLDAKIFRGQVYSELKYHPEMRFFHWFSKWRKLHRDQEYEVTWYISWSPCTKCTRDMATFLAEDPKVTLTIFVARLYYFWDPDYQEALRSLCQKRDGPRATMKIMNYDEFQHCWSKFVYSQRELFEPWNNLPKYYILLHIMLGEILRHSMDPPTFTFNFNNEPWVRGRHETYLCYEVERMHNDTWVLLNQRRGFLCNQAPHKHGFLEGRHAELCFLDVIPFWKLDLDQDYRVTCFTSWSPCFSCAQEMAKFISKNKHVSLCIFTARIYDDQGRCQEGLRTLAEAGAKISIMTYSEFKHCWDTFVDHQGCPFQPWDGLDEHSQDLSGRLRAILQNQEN
# PfGluPho inh – PfG6PD enzyme inhibitors, primary screen, biochemical, fluorescence intensity, uHTS. PfGluPho enzyme, NADPH resazurin-diaphorase fluorescence. glucose-6-phosphate dehydrogenase-6-phosphogluconolactonase (Plasmodium falciparum 3D7). 350,000 compounds, 0.78% hits. AID 504690, 2011. inhibition, % at 20 µM;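 active = inhibition reaching at least a set limit at 20 µM in the primary screen, cut at about 59% in these data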;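 note: 0% = DMSO wells with substrate and 100% = DMSO wells lacking glucose-6-phosphate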
# APOBEC3G confirm – APOBEC3G deaminase inhibitor retest, confirmation, biochemical, fluorescence, single-stranded DNA substrate, single concentration. shares compounds with A3G deaminase. recombinant A3G ssDNA deaminase, UDG/FAM-TAMRA fluorescence. inhibition, % at 20 µM. 890 compounds, 72% hits. AID 493152, 2011;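 active = inhibition reaching a set limit in any replicate at 20 µM, the limit being 80% of the first screen's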
# UDG ctr A3G – E. coli UDG inhibitors, confirmation, counter-screen for APOBEC3G inhibitor project, biochemical, single concentration, fluorescence, FAM/TAMRA oligo; shares compounds with A3G deaminase; UDG counterscreen; inhibition, % at 20 µM; 710 tested, under 10 active; AID 504715, 2011;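 active = compounds giving 40% or more inhibition at 20 µM in any one of the three replicates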;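 note: plate controls were DMSO wells with UDG and oligo for no effect and DMSO wells lacking both for full effect; inhibitors lower the FAM signal released by uracil excision and alkaline cleavage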
# HKDC1 act conf – HKDC1 hexokinase activators, confirmation, biochemical, single concentration | shares compounds with HKDC1 inhibitor | recombinant HKDC1, G6PDH/diaphorase resazurin fluorescence; hits give low values | inhibition, % at 20 µM | 740 compounds, 14% hits | AID 504708, 2011;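 active = inhibition at or below a set negative limit, negative inhibition meaning the enzyme was activated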
# PfG6PD confirm – PfG6PD inhibitors, hit retest, confirmation, biochemical, fluorescence intensity, single concentration. shares compounds with PfGluPho inh. recombinant PfGluPho, NADPH-diaphorase-resazurin fluorescence. inhibition, % at 20 µM. 2,400 compounds, 34% hits;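 active = inhibition of at least 50% at 20 µM in any single replicate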;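 note: 0% = DMSO with substrate and 100% = DMSO lacking glucose-6-phosphate substrate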
# Diaph ctr 10uM – diaphorase inhibitors and chemical oxidizers, confirmation, counter-screen for P. falciparum G6PD inhibitor project, biochemical, fluorescence intensity, 10 µM NADPH. diaphorase-coupled resazurin reduction, NADPH 10 uM. inhibition, % at 20 µM. shares compounds with PfGluPho inh. 820 compounds, 39% hits;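 active = average inhibition reaching 50% or more with the compound at 20 µM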;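 note: resorufin red fluorescence formed as diaphorase reduces resazurin using NADPH; 0% = DMSO with enzyme and 100% = DMSO without enzyme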
# Diaph ctr 30uM – diaphorase inhibitors and chemical oxidizers, confirmation, counter-screen for P. falciparum G6PD inhibitor project, biochemical, fluorescence intensity, 30 µM NADPH | shares compounds with PfGluPho inh | Diaphorase/resazurin coupled assay, resorufin fluorescence | inhibition, % at 20 µM | 820 compounds, 29% hits;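 active = inhibition averaging 50% or more, tested at 20 µM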;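 note: 0% = DMSO with enzyme and 100% = DMSO wells lacking diaphorase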
# An asterisk follows results filed as active; / = not tested or not shown; ! = repeats disagree.
SMILES,A3A deaminase,SUMO HTRF inh,HKDC1 inhibitor,M18AAP inhibitor,A3G deaminase,PfGluPho inh,APOBEC3G confirm,UDG ctr A3G,PfG6PD confirm,others
COc1ccccc1NS(=O)(=O)c1cc(NC(=O)C2CCC2)ccc1N1CCCCC1,-1,-22,-3,16,49*,60*,77*,-2,27,
Cc1ccc(N=c2ssnc2Cl)cc1,5,-11,-51,9,73*,91*,75*,-3,43,HKDC1 act conf=-44*
O=C(Nc1ccccc1N1CCCCC1)c1cccc([N+](=O)[O-])c1,0,-6,4,0,2,2,/,/,/,
Cc1cc(C(=O)COC(=O)/C=C/c2cccc(Br)c2)c(C)n1C,-3,/,-1,/,-9,11,/,/,/,
CC1Sc2ccc(C(=O)NCc3ccccn3)cc2NC1=O (stereo unspecified),3,/,0,/,55*,60*,33*,-3,15,
Nc1cc(S(=O)(=O)Nc2ccccc2Cl)ccc1N1CCCCC1,3,/,-5,/,49*,67*,47*,2,40,
COC(=O)/C=c1/sc2nc3ccccc3n2c1=O,1,19,-32,10,73*,75*,75*,-3,40,
O=C(/N=C1\NC(=O)C(F)(C(F)(F)F)S1)NC1CCCCC1 (stereo unspecified),0,21,-4,/,50*,73*,48*,3,33,
CCc1nc2ccccc2nc1N1CCN(S(=O)(=O)c2c(C)cc(Cl)cc2C)CC1,-3,4,-1,-14,-5,5,/,/,/,
CCN(CC)S(=O)(=O)c1ccc(N/N=C/c2ccc(O)cc2)nc1,-2,8,2,1,-1,-4,/,/,/,
N#CC1=C2SCN(c3ccccc3)CN2C(=O)CC1c1cccs1 (stereo unspecified),7,40,5,37*,48*,71*,55*,-2,36,
O=C(COc1ccc(Cl)cc1)OCC(=O)N1CCCCCC1,-9,2,-5,-1,-2,0,/,/,/,
COc1ccc(OC)c(N=c2ssnc2Cl)c1,1,-3,3,19,74*,82*,69*,-4,30,
N#CC1=C2SCN(c3ccccc3)CN2C(=O)CC1c1c(Cl)cccc1Cl (stereo unspecified),-8,8,7,36*,59*,85*,65*,1,30,
COc1ccc(C(=O)N/C(=C\c2cc(OC)c(OC)cc2[N+](=O)[O-])C(=O)NCC(=O)O)cc1,2,17,-6,0,-8,7,/,/,/,
O=C(O)C1CC(c2ccccc2)=NO1 (stereo unspecified),6,-3,5,3,5,-7,/,/,/,
O=C(O)Cn1c(CCS(=O)(=O)c2ccc(Br)cc2)nc2ccccc21,7,1,-11,-8,8,-1,/,/,/,
NS(=O)(=O)c1ccc(O)c(NC(=O)c2ccc([N+](=O)[O-])o2)c1,8,18,-10,-2,64*,78*,28*,-13,14,
C[C@H](NC(N)=O)C(=O)Nc1ccc(N2CCOCC2)c(S(=O)(=O)Nc2ccc(Cl)cc2)c1,-2,/,-13,/,46*,76*,30*,3,58*,Diaph ctr 10uM=2;Diaph ctr 30uM=-16
COc1ccc(CCNC(=O)COC(=O)c2ccc([N+](=O)[O-])o2)cc1,4,/,-1,/,3,19,/,/,/,
Cc1cccc(-c2nc(CN3CCCC(C(=O)NC4CCCCC4)C3)c(C)o2)c1 (stereo unspecified),-3,26,6,-8,-5,-15,/,/,/,
COc1cc(SSc2cc(OC)cc([N+](=O)[O-])c2N)c(N)c([N+](=O)[O-])c1,-2,27,2,31*,42*,112*,79*,10,100*,Diaph ctr 10uM=-27;Diaph ctr 30uM=-20
CCOc1ccc(NS(=O)(=O)c2ccc3c(c2)N(C(C)=O)CCS3)cc1,0,6,0,2,7,-12,/,/,/,
O=C(CCC(=O)OCC(=O)c1cccc([N+](=O)[O-])c1)Nc1cccc(Cl)c1Cl,3,-11,-2,0,2,24,/,/,/,
COc1cc(N=c2ssnc2Cl)c(OC)cc1Cl,2,2,-46,29*,67*,105*!,82*,-3,64*,HKDC1 act conf=-57*;Diaph ctr 10uM=-15;Diaph ctr 30uM=-18
SMILES,A3A deaminase,SUMO HTRF inh,HKDC1 inhibitor,M18AAP inhibitor,A3G deaminase,PfGluPho inh,APOBEC3G confirm,UDG ctr A3G,PfG6PD confirm,others
COC(=O)CCC(=O)Nc1sc(Cc2ccccc2)c(C)c1C(N)=O,0,-13,-44,12,45*,75*,57*,0,63*,HKDC1 act conf=-23;Diaph ctr 10uM=27;Diaph ctr 30uM=-2
NC(=O)c1c(NC(=O)CCCn2cnc([N+](=O)[O-])n2)sc2c1CCCC2,4,-9,-12,18,59*,76*,41*,3,42,
O=C(NCc1ccco1)C1CC(=O)N(c2ccc(Cl)cc2)C1 (stereo unspecified),2,-8,1,-8,-4,2,/,/,/,
O=c1c2cc(F)ccc2sn1-c1ccc(F)cc1,-2,/,8,/,72*,113*,78*,1,106*,Diaph ctr 10uM=-12;Diaph ctr 30uM=-13
Cc1[nH]c(=S)c(C#N)c2c1CCCC2,-5,5,10,7,50*,81*,83*,-2,38,
CCN(CC)c1ccc(NC(=O)c2ccccn2)cc1S(=O)(=O)Nc1ccccc1OC,3,/,-8,/,56*,60*,51*,-3,18,
CCc1noc(C)c1C(=O)N1CCCC(N2CCN(c3ccccc3F)CC2)C1 (stereo unspecified),0,9,-1,-10,-3,4,/,/,/,
